MOR-DOR inv ag – mu-delta opioid heterodimer inverse agonism; P35372+P41143; cell-based MOR-DOR heterodimer luminescence; inhibition, % at 9.3 µM; hit rate 0.21% among 340,000; AID 504357; in the data active means inhibition above about 22%, passing the limit was not always enough
HTR5A ag – activates human HTR5A in OPRM1-OPRD1 agonist counter-screen | P47898 | HTR5A agonist assay, luminescence, cell-based | activation, % at 9.3 µM | hit rate 0.61% among 340,000 | AID 504692; in the data active means activation mostly above about 9.5%, no sharp cut-off; inactive means mostly below about 7.6%
Target sequence (P47898 whole entry, looked up): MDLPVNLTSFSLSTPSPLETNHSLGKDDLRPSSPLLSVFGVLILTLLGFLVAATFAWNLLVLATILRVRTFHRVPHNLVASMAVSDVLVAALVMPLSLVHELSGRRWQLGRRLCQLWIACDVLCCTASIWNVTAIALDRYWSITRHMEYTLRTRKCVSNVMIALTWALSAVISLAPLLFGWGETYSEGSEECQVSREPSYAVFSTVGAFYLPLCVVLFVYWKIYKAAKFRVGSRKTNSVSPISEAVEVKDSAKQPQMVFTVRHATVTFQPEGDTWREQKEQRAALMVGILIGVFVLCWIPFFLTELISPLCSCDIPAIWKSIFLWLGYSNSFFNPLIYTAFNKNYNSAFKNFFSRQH
Lipid droplet – hepatic lipid droplet formation modulation; inhibition, % at 6.5 µM; hit rate 0.4% among 240,000; AID 1656; AML12 mouse hepatocytes, oleate lipid droplets, BODIPY imaging;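 active means lipid droplet intensity inhibited by at least 50%, with more than 500 cells counted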
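System: AML12 hepatocytes (mouse). Probe or stimulus: oleic acid at 100 µM to induce lipid droplet formation. Times: overnight treatment with compound plus oleate. Detection: Image-based BODIPY and DAPI two-channel analysis. Evaluation: percent inhibition of filter-corrected integrated lipid droplet intensity per well.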
MOR-DOR ag – agonists of human mu-delta opioid receptor heterodimerization; AID 504326; hit rate 0.3% among 340,000; P35372+P41143; activation, % at 9.3 µM; cells, OPRM1-OPRD1 heterodimerization, luminescence; in the data active means activation above about 18%
HTR5A inv ctr – inverse agonist of human HTR5A in OPRM1-OPRD1 counter-screen. P47898. HTR5A cell line, luminescence, inverse agonism. inhibition, % at 9.3 µM. hit rate 0.083% among 340,000. AID 504634; in the data active means inhibition mostly above about 23%, no sharp cut-off; inactive means mostly below about 18%
Hits are given with their value; n = inactive; x = no result shown. Sampled rows, rich in hits. Any-hit rate of the full collection: about 1.4%.

SMILES	MOR-DOR inv ag	HTR5A ag	Lipid droplet	MOR-DOR ag	HTR5A inv ctr
Cc1ccc(NC(=O)CSc2nc3ccccc3c(=O)n2CCCC(=O)NCCCN2CCOCC2)cc1	n	n	n	n	n
Cn1c(=O)c2c(nc(NCc3ccco3)n2C)n(C)c1=O	n	n	n	n	n
CCn1c(C)nc2cc(C(=O)N/N=C/c3ccc(O)c(O)c3O)ccc21	n	12.8	n	n	n
C=C[C@H](CC(C)C)N(Cc1ccccc1)S(=O)(=O)N(Cc1ccccc1)[C@@H](C=C)CC(C)C	42.1	n	x	n	31.5
O=CC1=C(c2ccccc2)Oc2ccccc2O1	n	11	n	n	n
Cc1cc(C)c2c(NC(=O)CCl)nn(C)c2n1	n	n	n	n	n
COCCCNc1nc2ccccc2nc1NS(=O)(=O)c1cccc(C)c1	n	n	n	n	n
O=C1Cc2ccccc2Sc2ccc(O)cc21	n	n	n	n	n
COc1ccc2nc(C)cc(N/N=C/c3ccc(F)cc3)c2c1	n	n	x	30.9	n
COc1ccc2ccccc2c1/C=N/NC(=O)c1sc(N)c(C#N)c1C	n	n	n	24	n
Cc1cc(C)nc(N/N=C/c2ccccc2OCc2ccc(Br)cc2)n1	n	n	n	n	n
CCOC(=O)C1=C(c2ccccc2)NC(=O)NC1c1ccc(O)c(OCC)c1 (stereo not given)	n	n	n	n	n
CCOc1cccc(/C=C/c2ccc3cccc(O)c3n2)c1O	n	n	n	n	n
Cc1cc(NC(=O)COc2ccc3ccccc3c2Br)no1	n	12	x	n	n
Cc1ccc(NS(=O)(=O)c2ccc(OCC(=O)NCC3CCCO3)cc2)cc1 (stereo not given)	n	n	n	n	n
C=CCn1c(SCC(=O)Nc2ccc(C(=O)OC(C)C)cc2)nnc1-c1cccs1	n	9.0	n	n	n
O=C(Nc1ccc(S(=O)(=O)N2CCOCC2)cc1)c1ccc(Cl)c([N+](=O)[O-])c1	n	n	x	n	n
CC1(C(=O)OCC(=O)NCCNC(=O)COC(=O)C2(C)CC2(Cl)Cl)CC1(Cl)Cl (stereo not given)	n	12	n	n	n
CCOC(=O)c1sc2ncn(CC(=O)Nc3cc(C)on3)c(=O)c2c1C	n	n	x	n	n
O=C(NCc1ccccc1)c1cccc(COc2ccc(Cl)cc2)c1	n	n	x	n	n
COCCn1cnnc1SCC(=O)Nc1sccc1C(N)=O	n	n	n	n	n
Cc1ccc(OCC(=O)N2CCN(c3nnc(-c4ccccc4)c4ccccc34)CC2)cc1	n	9.0	n	n	n
O=C(COc1ccccc1)NS(=O)(=O)c1ccc(Cl)cc1	n	12	n	n	n
COc1ccc(NC(=O)C2CCCNC2)cc1OCC(C)C (stereo not given)	n	n	x	n	n
CC(=O)Nc1ccc(C2(c3ccc(NC(C)=O)cc3)C(=O)Nc3ccccc32)cc1	n	n	n	n	n
SMILES	MOR-DOR inv ag	HTR5A ag	Lipid droplet	MOR-DOR ag	HTR5A inv ctr
C=CCn1c(SCC(=O)NNC(=O)Nc2ccc(C)cc2)nnc1-c1ccccc1	n	n	n	n	n
Cc1ccc(NC2=C(NCCO)C(=O)c3ccccc3C2=O)cc1	n	n	59	n	n
CC1CCc2c(sc3nc(C(C)(C)C)nc(N4CCN(C(=O)CCl)CC4)c23)C1 (stereo not given)	n	45.6	n	71.7	n
Cc1cc(C)c(O)c(CN(C)Cc2cc(Cl)cc(Cl)c2O)c1	n	13	x	n	n
CSc1nc(C)cc(Oc2ccc(=O)n(C)n2)n1	n	n	n	n	n
COc1ccc(C(=O)NCCc2c[nH]c3ccc(OC)cc23)cc1	n	n	x	n	n
CCOC(=O)C1(CC2CCCCO2)CCN(Cc2cccnc2)CC1 (stereo not given)	n	n	n	n	n
Cc1c(CC(=O)N2CCN(C(=O)C3COc4ccccc4O3)CC2)c(=O)oc2cc(O)ccc12 (stereo not given)	n	n	n	n	n
Cc1ccc(C)c(OCCC(=O)NNC(=O)Cn2nc(C)cc2C)c1	n	12	x	n	n
COC(=O)[C@H](NCc1ccc(OC)c(B(O)O)c1)C(C)C	n	11	x	n	n
CCC1Nc2ncnc(N3CCN(c4ccccc4)CC3)c2N(Cc2ccc(Br)cc2)C1=O (stereo not given)	79	n	x	n	79
CCCCNC(=O)c1ccccc1SCc1c(C)noc1C	n	n	n	n	n
CCCCS(=O)(=O)/C=C\C=C/S(=O)(=O)CCCC	37	n	n	n	n
COc1c2ccoc2c(OC(C)=O)c2oc(C)cc(=O)c12	n	9.8	n	n	n
O=C(C[n+]1ccccc1)Nc1ccccc1Br	x	x	n	x	x
CC(C)C[C@@H](CO)N1CCN(Cc2ccc(Br)cc2)CCC1=O	n	n	n	n	n
CCCOC(=O)c1ccc(NC(=O)/C=C/c2cccs2)cc1	n	11.1	80.0	n	n
Cc1cccc(NC(=S)NNC(=O)c2nn(C)cc2Cl)c1	n	n	x	n	n
CCOCCCNc1nc2c(C)cccn2c(=O)c1/C=C1\SC(=S)N(C(C)CC)C1=O (stereo not given)	n	n	86.3	18.2	n
C=CCOc1ccc(/C=N/NC(=O)c2c(C)nc3ccc(Cl)cn23)cc1	n	11	n	n	n
Cc1c(Cl)ccc2c(C(=O)Nc3cc(C(C)(C)C)on3)cc(-c3ccccn3)nc12	n	n	n	n	n
CCCCCn1c(N)c(-c2nc3ccccc3o2)c2c([N+](=O)[O-])nn(CC)c(=O)c21	n	n	n	n	n
O=C(NCc1ccc(F)cc1)Nc1ccccc1	n	n	n	n	n
CC(C)(C)OC(=O)NCc1ccc(NC(=O)c2nc[nH]c2C(=O)N[C@@H](Cc2ccccc2)C(=O)OCc2ccccc2)cc1	n	25	n	41	n
S=C(Nc1ccccc1Cl)N(CCCN1CCOCC1)Cc1ccccn1	n	n	n	n	n
SMILES	MOR-DOR inv ag	HTR5A ag	Lipid droplet	MOR-DOR ag	HTR5A inv ctr
O=C1C(Cc2ccccc2)Nc2ncnc(N3CCN(c4ccccc4)CC3)c2N1Cc1ccc(Br)cc1 (stereo not given)	68	n	x	n	59
CN(C)c1ccc(S(=O)(=O)NCC(=O)NCCC2=CCCCC2)cc1[N+](=O)[O-]	n	n	x	n	n
N#CCCN1CCN(CCC#N)C1=S	n	n	x	n	n
COc1cccc(CC2(CO)CCCN(Cc3ccc(-c4ccco4)cc3)C2)c1 (stereo not given)	n	n	n	n	n
CCCCCc1cc(=O)oc2c(C(CCN(CC)CC)c3cc(OC)c(OC)c(OC)c3)c(OC)cc(OC)c12 (stereo not given)	n	n	n	n	n
O=C1NC[C@@H](c2ccccc2)OC(=O)[C@@H](Cc2ccc(F)cc2)C/C=C\C[C@@H]1CC(=O)N(CCO)Cc1ccccc1	37	n	x	n	48
O=C(CSc1ccccc1)Nc1nccs1	n	n	n	n	n
C=CCn1c(SCC(=O)Nc2ccc(-c3nc4ccc(C)cc4s3)cc2)nnc1-c1ccccc1	n	n	n	20	n
C#CC(=O)N(c1cccc(OC)c1)C(C(=O)NC1CCCC1)c1cccs1 (stereo not given)	n	28	x	28	n

Compound activity deposited in PubChem by several laboratories.
